Measured values as given in PMC9486889 (Japanese Journal of Clinical Oncology, 2022).

Assay: Phase I dose-escalation: DLT/MTD and treatment-emergent adverse events
Type: in vivo, Japanese patients
In short: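 Open-label, non-randomized 3+3 dose escalation, starting at 30 mg oral BIW with planned escalation to 50 mg, in continuous 4-week cycles. The DLT window was 28 days from first dose. DLTs were grade 4 hematologic toxicity, grade ≥3 febrile neutropenia, grade 3 thrombocytopenia with significant bleeding, other grade ≥3 non-hematologic toxicity, or troponin rising on 3 consecutive days. AEs were coded by MedDRA 19.1 and graded by CTCAE 4.03.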

## Nc1cc(F)ccc1NC(=O)c1ccc(CNC(=O)/C=C/c2cccnc2)cc1 [HBI-8000, tucidinostat]
40 mg BIW (N = 7)
  Grade 4 TEAE: Thrombocytopenia: 0 (0) n (%)
  Grade 4 TEAE: White blood cell count decreased: 0 (0) n (%)
  Number of patients with at least one related TEAE: 7 (100) n (%)
  TEAE: Abdominal pain: 1 (14.3) n (%)
  TEAE: Anaemia: 0 (0) n (%)
  TEAE: Back pain: 2 (28.6) n (%)
  TEAE: C-reactive protein increased: 1 (14.3) n (%)
  TEAE: Decreased appetite: 2 (28.6) n (%)
  TEAE: Diarrhoea: 1 (14.3) n (%)
  TEAE: Dysgeusia: 1 (14.3) n (%)
  TEAE: Fatigue: 1 (14.3) n (%)
  TEAE: Headache: 1 (14.3) n (%)
  TEAE: Hypertriglyceridaemia: 1 (14.3) n (%)
  TEAE: Hyperuricaemia: 0 (0) n (%)
  TEAE: Hypocalcaemia: 3 (42.9) n (%)
  TEAE: Hypokalaemia: 1 (14.3) n (%)
  TEAE: Insomnia: 1 (14.3) n (%)
  TEAE: Nasopharyngitis: 2 (28.6) n (%)
  TEAE: Nausea: 2 (28.6) n (%)
  TEAE: Neutropenia: 2 (28.6) n (%)
  TEAE: Neutrophil count decreased: 0 (0) n (%)
  TEAE: Platelet count decreased: 3 (42.9) n (%)
  TEAE: Pyrexia: 2 (28.6) n (%)
  TEAE: Thrombocytopenia: 4 (57.1) n (%)
  TEAE: Weight decreased: 2 (28.6) n (%)
  TEAE: White blood cell count decreased: 1 (14.3) n (%)
40 mg BIW cohort
  Incidence of thrombocytopenia: 57.1%
  TEAEs that led to dose reduction or dose delay: four
  TEAEs that led to treatment discontinuation: four
Total (N = 14)
  Grade 3: Number of patients with at least one TEAE: 9 (64.3) n (%)
  Grade 3 TEAE: Abdominal pain: 1 (7.1) n (%)
  Grade 3 TEAE: Alanine aminotransferase increased: 1 (7.1) n (%)
  Grade 3 TEAE: Anaemia: 1 (7.1) n (%)
  Grade 3 TEAE: Blood creatine phosphokinase increased: 1 (7.1) n (%)
  Grade 3 TEAE: Enterocolitis: 1 (7.1) n (%)
  Grade 3 TEAE: Erythema multiforme: 1 (7.1) n (%)
  Grade 3 TEAE: Erythema nodosum: 1 (7.1) n (%)
  Grade 3 TEAE: Hyperglycaemia: 1 (7.1) n (%)
  Grade 3 TEAE: Hypertriglyceridaemia: 1 (7.1) n (%)
  Grade 3 TEAE: Lymphocyte count decreased: 1 (7.1) n (%)
  Grade 3 TEAE: Neutropenia: 1 (7.1) n (%)
  Grade 3 TEAE: Neutrophil count decreased: 2 (14.3) n (%)
  Grade 3 TEAE: Parkinsonism: 1 (7.1) n (%)
  Grade 3 TEAE: Pyrexia: 1 (7.1) n (%)
  Grade 3 TEAE: Rash generalized: 1 (7.1) n (%)
  Grade 3 TEAE: Thrombocytopenia: 2 (14.3) n (%)
  Grade 3 TEAE: White blood cell count decreased: 2 (14.3) n (%)
  Grade 4: Number of patients with at least one TEAE: 2 (14.3) n (%)
  Grade 4 TEAE: Abdominal pain: 0 (0) n (%)
  Grade 4 TEAE: Alanine aminotransferase increased: 0 (0) n (%)
  Grade 4 TEAE: Anaemia: 0 (0) n (%)
  Grade 4 TEAE: Blood creatine phosphokinase increased: 0 (0) n (%)
  Grade 4 TEAE: Enterocolitis: 0 (0) n (%)
  Grade 4 TEAE: Erythema multiforme: 0 (0) n (%)
  Grade 4 TEAE: Erythema nodosum: 0 (0) n (%)
  Grade 4 TEAE: Hyperglycaemia: 0 (0) n (%)
  Grade 4 TEAE: Hypertriglyceridaemia: 0 (0) n (%)
  Grade 4 TEAE: Lymphocyte count decreased: 0 (0) n (%)
  Grade 4 TEAE: Neutropenia: 2 (14.3) n (%)
  Grade 4 TEAE: Neutrophil count decreased: 0 (0) n (%)
  Grade 4 TEAE: Parkinsonism: 0 (0) n (%)
  Grade 4 TEAE: Pyrexia: 0 (0) n (%)
  Grade 4 TEAE: Rash generalized: 0 (0) n (%)
  Grade 4 TEAE: Thrombocytopenia: 0 (0) n (%)
  Grade 4 TEAE: White blood cell count decreased: 0 (0) n (%)
  Number of patients with at least one related TEAE: 13 (92.9) n (%)
  TEAE: Abdominal pain: 2 (14.3) n (%)
  TEAE: Anaemia: 5 (35.7) n (%)
  TEAE: Back pain: 2 (14.3) n (%)
  TEAE: C-reactive protein increased: 2 (14.3) n (%)
  TEAE: Decreased appetite: 3 (21.4) n (%)
  TEAE: Diarrhoea: 4 (28.6) n (%)
  TEAE: Dysgeusia: 3 (21.4) n (%)
  TEAE: Fatigue: 4 (28.6) n (%)
  TEAE: Headache: 2 (14.3) n (%)
  TEAE: Hypertriglyceridaemia: 2 (14.3) n (%)
  TEAE: Hyperuricaemia: 2 (14.3) n (%)
  TEAE: Hypocalcaemia: 3 (21.4) n (%)
  TEAE: Hypokalaemia: 3 (21.4) n (%)
  TEAE: Insomnia: 2 (14.3) n (%)
  TEAE: Nasopharyngitis: 2 (14.3) n (%)
  TEAE: Nausea: 3 (21.4) n (%)
  TEAE: Neutropenia: 3 (21.4) n (%)
  TEAE: Neutrophil count decreased: 2 (14.3) n (%)
  TEAE: Platelet count decreased: 6 (42.9) n (%)
  TEAE: Pyrexia: 3 (21.4) n (%)
  TEAE: Thrombocytopenia: 6 (42.9) n (%)
  TEAE: Weight decreased: 3 (21.4) n (%)
  TEAE: White blood cell count decreased: 4 (28.6) n (%)
All 14 patients
  Neutrophil count decreased leading to dose reduction or dose delay: 14.3%
  Patients with at least one TEAE: 92.9%
  Platelet count decreased leading to dose reduction or dose delay: 28.6%
  TEAEs that led to dose reduction or dose delay: 57.1%
  TEAEs that led to treatment discontinuation: 42.9%
oral
  Recommended phase II dose (RP2D): 40 mg BIW
oral, 4-week cycles
  Maximum tolerated dose (MTD): 40 mg BIW
